The source of these data is ChEMBL document CHEMBL4340580, “Antibacterial and Inhibitory Activities against Nitric Oxide Production of Coumaronochromones and Prenylated Isoflavones from Millettia extensa” (J Nat Prod, 2019).

pIC50: −log10 of the molar value. Values after ≈ are worked out from the molar mass of the structure shown. Active and inactive are the calls of the source.

Data set [1] concerns Shigella flexneri. The experiment in a line: Antibacterial activity against Shigella flexneri by CLSI protocol based method. It counts as functional. An outline of the steps: (§1)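 Strains came from the Microbiological Resources Center, Bangkok, Thailand. Antibacterial testing followed Clinical and Laboratory Standards Institute recommendations.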
The test system of data set [2] is Pseudomonas aeruginosa. Put plainly: Antibacterial activity against Pseudomonas aeruginosa by CLSI protocol based method. It counts as functional. Put shortly: as §1
Data set [3] has as its system Streptococcus mutans. Put plainly: Antibacterial activity against Streptococcus mutans at >128 ug/ml by CLSI protocol based method. Format: functional, organism-based. An outline of the steps:
as §1

Data set [4] relates to RAW264.7. Put plainly: Inhibition of LPS-induced nitric oxide production in mouse RAW264.7 cells incubated for 24 hrs by Griess reagent based assay. Format: functional, cell-based. As to conditions: for IC50: raw264.7; for pIC50: Mus musculus, RAW264.7, 24 h, read-out: IC50. An outline of the steps:
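RAW 264.7 cells were seeded at 5.0 × 10^5 cells/mL and held 24 h at 37 °C, 5% CO2. Medium was discarded and cells were stimulated with 1 μg/mL LPS with or without compound for 24 h at 37 °C. Supernatant was mixed 1:1 with Griess reagent for 10 min at room temperature. Absorbance was read at 570 nm against a sodium nitrite calibration curve, giving IC50.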

Data set [5] deals with Micrococcus luteus. Put plainly: Antibacterial activity against Micrococcus luteus by CLSI protocol based method. It counts as functional. An outline of the steps:
as §1

For data set [6], the system named is Escherichia coli. The experiment in a line: Antibacterial activity against Escherichia coli at >128 ug/ml by CLSI protocol based method. Format: functional, organism-based. Put shortly: as §1
Data set [7] concerns Micrococcus luteus. Put plainly: Antibacterial activity against Micrococcus luteus at >128 ug/ml by CLSI protocol based method. Format: functional, organism-based. Put shortly: as §1
Data set [8] deals with Staphylococcus aureus. Put plainly: Antibacterial activity against Staphylococcus aureus by CLSI protocol based method. It counts as functional. An outline of the steps: as §1
The subject of data set [9] is Streptococcus mutans. Put plainly: Antibacterial activity against Streptococcus mutans by CLSI protocol based method. It counts as functional. An outline of the steps:
as §1

Data set [10] deals with Escherichia coli. Put plainly: Antibacterial activity against Escherichia coli by CLSI protocol based method. It counts as functional. Put shortly:
as §1

Data set [11] has as its system Staphylococcus epidermidis. The experiment in a line: Antibacterial activity against Staphylococcus epidermidis by CLSI protocol based method. Format: functional. An outline of the steps:
as §1

Data set [12] deals with Pseudomonas aeruginosa. The experiment in a line: Antibacterial activity against Pseudomonas aeruginosa at >128 ug/ml by CLSI protocol based method. Format: functional, organism-based. Put shortly:
as §1

Data set [13] is described as follows: Toxicity in mouse RAW264.7 cells assessed as cell viability at 10 uM by MTT assay. Format: cell-based. As to conditions: read-out: Activity. In general terms: Formazan colour is commonly taken as a measure of viable cells.
In data set [14] the test system is Bacillus cereus. The experiment in a line: Antibacterial activity against Bacillus cereus at >128 ug/ml by CLSI protocol based method. It counts as functional, organism-based. An outline of the steps:
as §1

For data set [15], the system named is Bacillus cereus. The experiment in a line: Antibacterial activity against Bacillus cereus by CLSI protocol based method. It counts as functional. Put shortly:
as §1

In data set [16] the test system is Shigella flexneri. The experiment in a line: Antibacterial activity against Shigella flexneri at >128 ug/ml by CLSI protocol based method. Format: functional, organism-based. Put shortly: as §1

A word on the MIC: it is the smallest concentration in the dilution series that meets the test's criterion for growth inhibition. As for `COc1cc(-c2coc3cc4c(c(O)c3c2=O)C=CC(C)(C)O4)c(OC)cc1OCC=C(C)C`, the MIC in [1], in [8] and in [11] was 128 µg/mL (≈ 276 µM) throughout. The MIC entry in data set [2], in data set [5], in data set [9], in [10] and in data set [15] was “inactive” each time. Further, the result in data set [3], in data set [6], in data set [7], in data set [12] and in data set [14] was inactive. Also, in data set [4], the IC50 result is listed as “Not Active”. Also, in data set [13], the viability at 10 µM is 60.1%.

Regarding `CC(C)=CCc1c2c(c(O)c3c(=O)c4c(oc5cc(O)ccc54)oc13)C=CC(C)(C)O2`, the minimal inhibitory concentration (MIC) in data set [1], in data set [8], in data set [11] and in data set [15] was 128 µg/mL (≈ 306 µM) throughout. Moreover, the MIC result in [2], in [5], in data set [9] and in [10] was “inactive” in each case. Moreover, the result in data set [3], in data set [6], in [7] and in [12] was inactive. Besides, the IC50 result in data set [4] is “Not Active”. Also, in [13], the viability at 10 µM stood at 79.2%.

Regarding `CC1(C)C=Cc2c(c(CCO)c3occ(-c4ccc(O)c(O)c4)c(=O)c3c2O)O1`, the MIC entry in [1] and in data set [2] was “inactive” each time. The result in data set [16] and in [12] was inactive. Further, in [4], the IC50 result is listed as “Not Active”. Further, the minimal inhibitory concentration (MIC) in data set [5] was determined as 32 µg/mL (≈ 80.7 µM); in [9], 128 µg/mL (≈ 323 µM); in [10], 128 µg/mL (≈ 323 µM); in [11], 128 µg/mL (≈ 323 µM). Also, the viability at 10 µM in data set [13] was 68.2%.

In the case of `CN[C@H](CC(C)C)C(=O)N[C@H]1C(=O)N[C@@H](CC(N)=O)C(=O)N[C@H]2C(=O)N[C@H]3C(=O)N[C@H](C(=O)N[C@H](C(=O)O)c4cc(O)cc(O)c4-c4cc3ccc4O)[C@H](O)c3ccc(c(Cl)c3)Oc3cc2cc(c3O[C@@H]2O[C@H](CO)[C@@H](O)[C@H](O)[C@H]2O[C@H]2C[C@](C)(N)[C@H](O)[C@H](C)O2)Oc2ccc(cc2Cl)[C@H]1O` [VANCOMYCIN], the minimum inhibitory concentration (MIC) is 0.25 µg/mL (≈ 0.173 µM) in data set [5]; 0.25 µg/mL (≈ 0.173 µM) in data set [8]; 0.25 µg/mL (≈ 0.173 µM) in [9]; 0.25 µg/mL (≈ 0.173 µM) in data set [11]; 0.125 µg/mL (≈ 0.0863 µM) in [15].

GENTAMICIN showed an MIC in data set [10] of 0.25 µg/mL.

With `COc1c2c(cc3occ(-c4ccc(OCC=C(C)C)cc4)c(=O)c13)OC(C)(C)C=C2`, the IC50 entry in data set [4] is “Not Active”. Further, the result in [12] was inactive. In [13], the viability at 10 µM worked out at 68.7%.

With `C=CC(C)(C)c1cc(-c2coc3cc4c(c(O)c3c2=O)C=CC(C)(C)O4)ccc1O`, the minimal inhibitory concentration (MIC) in data set [1] stood at 128 µg/mL (≈ 316 µM); in data set [5] it was 64 µg/mL (≈ 158 µM); in [8] it was 64 µg/mL (≈ 158 µM); in data set [9], 128 µg/mL (≈ 316 µM); in data set [11], 128 µg/mL (≈ 316 µM); in [15], 64 µg/mL (≈ 158 µM). For the same compound, the MIC result in data set [2] and in data set [10] was “inactive” in each case. The IC50 entry in [4] is “Not Active”. Besides, the outcome in data set [6] and in data set [12] was inactive. Further, in [13], the viability at 10 µM was 61.1%.

The term pIC50 denotes the IC50 on a negative log10 scale, so that one unit is a factor of ten. `COc1ccc2c(c1)c(CC(=O)O)c(C)n2C(=O)c1ccc(Cl)cc1` [INDOMETHACIN]: the pIC50 in data set [4] is 4.20.

As to `C=CC(C)(C)c1cc(-c2coc3cc4c(c(OC)c3c2=O)C=CC(C)(C)O4)c(O)cc1O`, the MIC entry in data set [1] is “inactive”. Further, the result in [16] was inactive. In addition, the MIC in [2] was found to be 128 µg/mL (≈ 295 µM); in data set [5], 32 µg/mL (≈ 73.6 µM); in [8], 8 µg/mL (≈ 18.4 µM); in data set [9], 128 µg/mL (≈ 295 µM); in data set [10], 128 µg/mL (≈ 295 µM); in data set [11] it was 128 µg/mL (≈ 295 µM). For the same compound, inhibition of growth in data set [15] (MIC) required 8 µg/mL (≈ 18.4 µM).

For the compound `CC(C)=CCC1=C(O)c2c(occ(-c3ccc(O)c(O)c3)c2=O)C(CC=C(C)C)(CC=C(C)C)C1=O`, the MIC in data set [1] turned out to be 128 µg/mL (≈ 261 µM); in data set [2], 128 µg/mL (≈ 261 µM); in [5] it was 2 µg/mL (≈ 4.08 µM); in data set [8], 4 µg/mL (≈ 8.15 µM); in [9], 16 µg/mL (≈ 32.6 µM); in data set [10], 128 µg/mL (≈ 261 µM). For the same compound, the MIC in data set [11] worked out at 4 µg/mL (≈ 8.15 µM); in [15], 32 µg/mL (≈ 65.2 µM).

For the compound `CC(C)=CCOc1ccc2c(c1)O[C@@H]1Oc3cc4c(c(O)c3C(=O)[C@]21O)C=CC(C)(C)O4`, the MIC result in [1], in [2] and in data set [10] was “inactive” throughout. For the same compound, the outcome in data set [16], in data set [6] and in data set [12] was inactive. Also, the IC50 result in data set [4] is “Not Active”. Also, the MIC in [5] is 64 µg/mL (≈ 147 µM); in data set [8], 32 µg/mL (≈ 73.3 µM); in [9], 128 µg/mL (≈ 293 µM); in data set [11], 128 µg/mL (≈ 293 µM); in data set [15], 32 µg/mL (≈ 73.3 µM). In addition, the viability at 10 µM in [13] is 65.3%.

`CC(C)=CCc1c2c(c(O)c3c(=O)c(-c4ccc(O)cc4O)coc13)C=CC(C)(C)O2`: the IC50 entry in data set [4] is “Not Active”. For the same compound, the viability at 10 µM in [13] is 75.5%.

In the case of `CC(C)=CCC1=C(O)c2c(occ(-c3ccc(O)cc3O)c2=O)C(CC=C(C)C)(CC=C(C)C)C1=O`, the IC50 entry in data set [4] is given as “Not Active”. Further, the viability at 10 µM in [13] worked out at 75.5%.

In the case of `CC(C)=CCc1c(O)c(CC=C(C)C)c2occ(-c3ccc(O)c(O)c3)c(=O)c2c1O`, the minimum inhibitory concentration (MIC) was found to be 128 µg/mL (≈ 303 µM) in data set [1]; 128 µg/mL (≈ 303 µM) in data set [2]; 16 µg/mL (≈ 37.9 µM) in [5]; 32 µg/mL (≈ 75.7 µM) in [8]; 16 µg/mL (≈ 37.9 µM) in data set [9]; 128 µg/mL (≈ 303 µM) in data set [10]. The MIC in data set [11] stood at 128 µg/mL (≈ 303 µM); in [15], 16 µg/mL (≈ 37.9 µM). Besides, in [4], the pIC50 was 4.84. The viability at 10 µM in data set [13] is 90.2%.

Take `CC(C)=CCc1c2c(c(O)c3c(=O)c(-c4ccc(O)cc4)coc13)C=CC(C)(C)O2` [WARANGALONE]: in [4], the negative-log IC50 (pIC50) was 5.07. The viability at 10 µM in [13] was 86.5%.

For the compound `COc1c2c(cc3c1C(=O)[C@]1(O)c4ccc(OCC=C(C)C)cc4O[C@@H]1O3)OC(C)(C)C=C2`, the MIC result in data set [1], in [2] and in [10] was “inactive” each time. Besides, the outcome in data set [16], in [6] and in data set [12] was inactive. Besides, the IC50 entry in [4] was “Not Active”. Moreover, the MIC in data set [5] came to 64 µg/mL (≈ 142 µM); in data set [8] it was 32 µg/mL (≈ 71 µM); in data set [9], 128 µg/mL (≈ 284 µM); in data set [11] it was 128 µg/mL (≈ 284 µM); in data set [15], 32 µg/mL (≈ 71 µM). In [13], the viability at 10 µM came to 64.4%.
